According to ChEMBL document CHEMBL1127313, “The discovery of sulfonamide endothelin antagonists and the development of the orally active ETA antagonist 5-(dimethylamino)-N-(3,4-dimethyl-5-isoxazolyl)-1-naphthalenesulf onamide” (J Med Chem, 1994):

Tests used:
Rattus norvegicus = assay: Antihypertensive activity administered orally at […] was determined in vivo in rats; assay type: functional
Summary of the method: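 Uninephrectomized rats implanted with a DOCA pellet and given saline to drink develop hypertension. Single 100 µmol/kg oral dose in 5% NaHCO3 given at time 0, with a vehicle group. Mean arterial pressure followed over 24 h as % change from pre-dose control; mean ± SEM, n = 6 animals.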

A10 = assay: Ability to inhibit [125I]ET1 binding to vascular smooth muscle (vsm)- A10 cells; assay type: functional, cell-based; details: Rattus norvegicus
Summary of the method: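 Intact rat vsm-A10 cells: confluent cells scraped, pelleted, resuspended in PBS with 0.1% glucose and 0.1% BSA. Bound and free ligand separated by filtration; bound radioactivity counted by scintillation; IC50 reported.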

[1] = target: T1, Endothelin-1 receptor (Homo sapiens) (UniProt P25101); details: Oryctolagus cuniculus
T1 sequence (whole entry): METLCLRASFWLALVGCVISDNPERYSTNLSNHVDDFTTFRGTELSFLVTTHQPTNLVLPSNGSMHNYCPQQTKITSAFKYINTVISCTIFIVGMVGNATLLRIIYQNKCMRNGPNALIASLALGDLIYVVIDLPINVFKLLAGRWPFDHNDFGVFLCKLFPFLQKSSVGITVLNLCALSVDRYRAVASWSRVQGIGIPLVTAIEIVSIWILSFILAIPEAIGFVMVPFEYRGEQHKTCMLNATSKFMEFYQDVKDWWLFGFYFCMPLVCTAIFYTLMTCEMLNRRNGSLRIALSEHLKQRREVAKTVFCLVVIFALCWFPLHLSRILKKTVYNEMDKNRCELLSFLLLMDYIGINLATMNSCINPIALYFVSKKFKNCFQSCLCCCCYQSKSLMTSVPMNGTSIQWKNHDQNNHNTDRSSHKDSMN

Row | IC50 (A10) [µM] | Structure (SMILES) | other results
1 |  | Cc1noc(NS(=O)(=O)c2cccc3c(N(C)C)cccc23)c1C [BMS-182874] | Mean arterial blood pressure (Rattus norvegicus): 45.8 mmHg
2 | > 32 | Nc1ccc(S(=O)(=O)Nc2cc(-c3ccccc3)no2)cc1 | 
3 |  | Cc1noc(NS(=O)(=O)c2cccc3c(O)cccc23)c1C | K Bapp [1]: 100 µM
4 | > 32 | CCCCCc1cc(NS(=O)(=O)c2ccc(N)cc2)on1 | 
